Measured values of several laboratories.
Protocols differ between the studies behind these lines.
Organism: Plasmodium falciparum
Effect on: parasite growth

SMILES	assay	test system	conditions	EC50 [nM]
CCn1cc(C(=O)N2CCOCC2)c(=O)c2cc(F)c(N3CCC(C)CC3)cc21	–	3D7	72 h, blood stage	> 10000
COc1ccc(Nc2ccnc3cc(-c4ccc(S(=O)(=O)N5CCN(C)CC5)cc4)ccc23)cc1	–	D6	drug-resistant strain, blood stage	18
COc1ccc(OCCCO)cc1-c1cn2cc(-c3nnc(NCCCCc4ccccc4)o3)ccc2n1	–	3D7	72 h, blood stage	2980
CCn1cc(-c2nc(C)no2)c(=O)c2cc(F)c(N3CCN(C)CC3)cc21	–	3D7	72 h, blood stage	4570
Cn1cc(-c2cnc3[nH]cc(-c4cn(Cc5cccc(F)c5F)nn4)c3c2)cn1	–	3D7	72 h, blood stage	599
CCCNCC(O)COc1ccccc1C(=O)CCc1ccccc1 (centres unmarked)	SYBR Green	3D7	blood stage	2690
CN1CCN(S(=O)(=O)c2ccc(-c3ccc4c(Nc5cnc(C#N)cn5)ccnc4c3)cc2)CC1	–	D6	drug-resistant strain, blood stage	120
CCn1cc(-c2nc(C)no2)c(=O)c2cc(F)c(N3CCN(C(C)=O)CC3)cc21	–	3D7	72 h, blood stage	> 10000
CN1CCC(c2cc(-c3ccncc3)c(-c3ccc(F)cc3)[nH]2)CC1	SYBR Green	A10, 3D7	72 h, blood stage	90
CCn1cc(-c2nc(C)no2)c(=O)c2cc(F)c(N3CCC(c4ccccc4)CC3)cc21	–	3D7	72 h, blood stage	30
COc1ncc(Nc2ccnc3cc(-c4ccc(S(=O)(=O)N5CCN(C)CC5)cc4)ccc23)cn1	–	D6	drug-resistant strain, blood stage	50
CCn1cc(-c2nc(C)no2)c(=O)c2cc(F)c(N3CCC(Cc4ccccc4)CC3)cc21	–	3D7	blood stage	32.1
CC(C)(C)OC(=O)Nc1ccc2c(Nc3ccc(OCc4cccc(F)c4)c(Cl)c3)ccnc2c1	–	D6	drug-resistant strain, blood stage	50
C[C@H]1[C@@H](O)O[C@@H]2O[C@@]3(C)CC[C@H]4[C@H](C)CC[C@@H]1[C@@]24OO3	–	NF54	24 h, gametocyte	13.8
CNS(=O)(=O)c1ccccc1Nc1nc(Nc2cc(OC)c(OC)cc2C)ncc1Br	–	3D7	72 h, blood stage	153
Cc1nnc(Nc2ccnc3cc(-c4ccc(S(=O)(=O)N5CCN(C)CC5)cc4)ccc23)nc1C	–	D6	drug-resistant strain, blood stage	160
COc1cc(OC)c(CCNC(=O)c2cn3cc(-c4cc(OCC(=O)O)ccc4OC)nc3s2)c(OC)c1	–	3D7	72 h, blood stage	2230
CCn1cc(-c2nc(C)no2)c(=O)c2cc(F)c(N3CCCC3)cc21	–	3D7	72 h, blood stage	500
CN1CCN(c2ncc(-c3ccc4c(Nc5ccc(OCc6cccc(F)c6)c(Cl)c5)ccnc4c3)cn2)CC1	–	D6	drug-resistant strain, blood stage	26
COc1cc(C(=O)N(C)C)ccc1-c1cc2nccc(-c3ccc4ccncc4c3)c2o1	–	3D7	72 h, blood stage	997
